Experimental data from different studies.
Compare with care: the assays were run in different laboratories.
Cell line: PC-3
Effect on: cell growth or viability

`CCc1cccc(NC(=O)C2CCCN(C(=O)c3cc(C(F)(F)F)cc(C(F)(F)F)c3)C2)c1` (stereo not drawn) gave an inhibition of 0% (WST-1; 100 µM).
The inhibition of `O=C(CN1C(=O)/C(=C/c2ccccc2)SC1=S)Nc1ccccc1` is reported as 43.8% (MTT; 10 µM).
For `O=C1Nc2ccccc2C1=NNc1nnc2n1N=C(c1ccccc1)CS2`, the inhibition was 20% (SRB; 10 µM).
With `O=C(Nc1cccc(Cc2ccccc2)c1)C1CCCN(C(=O)c2cc(C(F)(F)F)cc(C(F)(F)F)c2)C1` (stereo not drawn) the inhibition was 0% (WST-1; 100 µM).
With `COc1ccc(C(=O)/C=C/c2cccc(Cl)c2Cl)cc1S(N)(=O)=O` the inhibition was 95% (SRB; 10 µM).
`COc1cc(CNC(=O)CCCC/C=C/C(C)C)ccc1O` gave an inhibition of 19% (SRB; 10 µM).
`COc1ccc(C(=O)/C=C/c2cccnc2)cc1S(N)(=O)=O` has an inhibition of 22% (SRB; 10 µM).
For `O=C(CN1C(=O)/C(=C/C2CC2)SC1=S)Nc1ccccc1`, the inhibition was 24.1% (MTT; 10 µM).
`COc1ccc(C(=O)/C=C/c2cc3c(cc2Br)OCO3)cc1S(N)(=O)=O` gave an inhibition of 98% (SRB; 10 µM).
For `O=C(CN1C(=O)/C(=C/c2ccncc2)SC1=S)Nc1ccccc1`, the inhibition was 5.33% (MTT; 10 µM).
`COC(=O)c1cc(-c2cccc(NC(=O)C3CCCN(C(=O)c4cc(C(F)(F)F)cc(C(F)(F)F)c4)C3)c2)co1` (stereo not drawn) gave an inhibition of 0% (WST-1; 100 µM).
The inhibition of `COc1ccc(C(=O)/C=C/c2cccc(Cl)c2)cc1S(N)(=O)=O` is reported as 68% (SRB; 10 µM).
For `COc1ccc(/C=C2\SC(=S)N(CC(=O)Nc3ccccc3)C2=O)cc1`, the inhibition was 25% (MTT; 10 µM).
With `COc1ccc(C(=O)/C=C/c2ccccc2Br)cc1S(N)(=O)=O` the inhibition was 79% (SRB; 10 µM).
The inhibition of `Cn1cnnc1-c1cccc(NC(=O)C2CCCN(C(=O)c3cc(C(F)(F)F)cc(C(F)(F)F)c3)C2)c1` (stereo not drawn) is reported as 0% (WST-1; 100 µM).
